According to ChEMBL document CHEMBL2439987, “TRPV1 antagonist with high analgesic efficacy: 2-Thio pyridine C-region analogues of 2-(3-fluoro-4-methylsulfonylaminophenyl)propanamides” (Bioorg Med Chem, 2013):
Calls of active or inactive are those of the source. The calls are words filed in the database; no cut-off is given here.

What was measured:
[1] = biological target: T1, Transient receptor potential cation channel subfamily V member 1 (Homo sapiens, UniProt Q8NER1); test: Antagonist activity at human TRPV1 expressed in CHOK1 cells assessed as inhibition of pH-induced activity by FLIPR assay; assay type: cell-based; conditions: for inhibition: CHO-K1
T1 sequence (Q8NER1 whole entry): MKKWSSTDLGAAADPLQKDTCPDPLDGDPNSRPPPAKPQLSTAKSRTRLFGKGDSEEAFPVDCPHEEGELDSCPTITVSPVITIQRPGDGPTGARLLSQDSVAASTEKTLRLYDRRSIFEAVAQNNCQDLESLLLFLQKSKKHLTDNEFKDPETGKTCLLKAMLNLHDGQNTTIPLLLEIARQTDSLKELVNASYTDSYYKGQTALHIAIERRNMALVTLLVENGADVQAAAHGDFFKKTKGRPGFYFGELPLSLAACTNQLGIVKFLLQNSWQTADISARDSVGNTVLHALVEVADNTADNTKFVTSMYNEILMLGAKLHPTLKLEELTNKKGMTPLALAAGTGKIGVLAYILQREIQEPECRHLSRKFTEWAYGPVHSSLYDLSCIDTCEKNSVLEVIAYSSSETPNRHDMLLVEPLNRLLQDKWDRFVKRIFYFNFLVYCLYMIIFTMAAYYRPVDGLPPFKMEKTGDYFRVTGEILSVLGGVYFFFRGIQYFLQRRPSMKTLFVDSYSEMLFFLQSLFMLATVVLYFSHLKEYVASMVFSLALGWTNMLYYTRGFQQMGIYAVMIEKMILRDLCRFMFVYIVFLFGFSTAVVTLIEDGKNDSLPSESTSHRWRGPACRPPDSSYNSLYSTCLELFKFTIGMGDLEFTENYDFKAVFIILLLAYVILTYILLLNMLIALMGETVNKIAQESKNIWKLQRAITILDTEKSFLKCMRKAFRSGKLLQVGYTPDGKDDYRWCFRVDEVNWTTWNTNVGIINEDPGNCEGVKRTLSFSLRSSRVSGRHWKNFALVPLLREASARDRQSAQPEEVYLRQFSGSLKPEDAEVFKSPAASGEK

[2] = biological target: T1, Transient receptor potential cation channel subfamily V member 1; test: Antagonist activity at human TRPV1 expressed in CHOK1 cells assessed as inhibition of capsaicin-induced activity by FLIPR assay; assay type: cell-based, CHO-K1
Rattus norvegicus [3] = test: Analgesic activity in CCI-induced Sprague-Dawley rat neuropathic pain model assessed as reduction in paw withdrawal at 10 mg/kg, po measured 45 mins post compound administration relative to control; assay type: functional
In short: (§1)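 Chronic constriction injury (Bennett model) of neuropathic pain in rats, read out as cold allodynia. Compound given orally and compared with vehicle. Effect expressed as % maximal possible effect (MPE), with n = 10 per group, mean ± SEM, and p < 0.05 versus vehicle. ED50 taken from the dose–response.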

[4] = biological target: T1, Transient receptor potential cation channel subfamily V member 1; test: Antagonist activity at human TRPV1 expressed in CHOK1 cells assessed as inhibition of N-arachidonoyl dopamine-induced activity after 5 mins by FLIPR assay
Mus musculus = test: Inhibition of capsaicin-induced hypothermia in NMRI mouse at 0.3 mg/kg, po administered 15 mins prior challenge measured at 30 mins post-challenge; assay type: functional, organism-based; set-up: dose 0.3 mg/kg
[5] = biological target: T1, Transient receptor potential cation channel subfamily V member 1; test: Antagonist activity at human TRPV1 expressed in CHOK1 cells assessed as inhibition of 45 degC heat-induced activity after 5 mins by FLIPR assay; assay type: cell-based, CHO-K1
Rattus norvegicus [6] = test: Analgesic activity in CCI-induced Sprague-Dawley rat neuropathic pain model assessed as reduction in paw withdrawal measured 45 mins after po administration; assay type: functional; in short: as §1

Structure (SMILES) | inhibition [1] | Ki ([2]; read-out: Ki) [nM] | IC50 [1] [nM] | further results
CC(C(=O)NCc1ccc(C(F)(F)F)nc1SCCCN1CCOCC1)c1ccc(NS(C)(=O)=O)c(F)c1 (centres undefined) | inactive |  |  | Ki ([2]; cho-k1): Not Active
CC(C(=O)NCc1ccc(C(F)(F)F)nc1SCCC(=O)N1CCCC1)c1ccc(NS(C)(=O)=O)c(F)c1 (centres undefined) | inactive | 85 |  | 
C[C@H](C(=O)NCc1ccc(C(F)(F)F)nc1SC1CCCCC1)c1ccc(NS(C)(=O)=O)c(F)c1 |  | 0.4 | > 1000 | %max (Rattus norvegicus [3]): 75%; Ki [4]: 0.05 nM; inhibition (Mus musculus): Active; IC50 [5]: 22.3 nM; Activity (Rattus norvegicus [6]): Dose-dependent effect; ED50 (Rattus norvegicus [6]; 0.75 h): 0.19 mg/kg
COC(=O)CCSc1nc(C(F)(F)F)ccc1CNC(=O)C(C)c1ccc(NS(C)(=O)=O)c(F)c1 (centres undefined) |  | 48.2 | 1100 | 
CCCCCCSc1nc(C(F)(F)F)ccc1CNC(=O)C(C)c1ccc(NS(C)(=O)=O)c(F)c1 (centres undefined) |  | 5.6 | 719 | 
CC(C(=O)NCc1ccc(C(F)(F)F)nc1SCC(F)(F)F)c1ccc(NS(C)(=O)=O)c(F)c1 (centres undefined) | inactive | 4.3 |  | 
CC(C(=O)NCc1ccc(C(F)(F)F)nc1SCc1ccc(Cl)cc1)c1ccc(NS(C)(=O)=O)c(F)c1 (centres undefined) |  | 8.7 | 674 | 
Cc1ccc(CSc2nc(C(F)(F)F)ccc2CNC(=O)C(C)c2ccc(NS(C)(=O)=O)c(F)c2)cc1 (centres undefined) |  | 3.2 | 764 | 
CC(C(=O)NCc1ccc(C(F)(F)F)nc1SCCCN(C)C)c1ccc(NS(C)(=O)=O)c(F)c1 (centres undefined) |  | 27.4 | 1500 | 
CC(C(=O)NCc1ccc(C(F)(F)F)nc1SCCc1ccccc1)c1ccc(NS(C)(=O)=O)c(F)c1 (centres undefined) |  | 1.9 | 111 | 
C[C@H](C(=O)NCc1ccc(C(C)(C)C)cc1)c1ccc(NS(C)(=O)=O)c(F)c1 |  | 28 | 1280 | 
CC(C(=O)NCc1ccc(C(F)(F)F)nc1SCCOc1ccccc1)c1ccc(NS(C)(=O)=O)c(F)c1 (centres undefined) |  | 2.3 | 118 | 
CC(C)CCSc1nc(C(F)(F)F)ccc1CNC(=O)C(C)c1ccc(NS(C)(=O)=O)c(F)c1 (centres undefined) |  | 0.7 | 82 | 
CC(C(=O)NCc1ccc(C(F)(F)F)nc1SCc1ccccc1Cl)c1ccc(NS(C)(=O)=O)c(F)c1 (centres undefined) |  | 4.9 | 620 | 
CC(C(=O)NCc1ccc(C(F)(F)F)nc1SCCC(=O)O)c1ccc(NS(C)(=O)=O)c(F)c1 (centres undefined) | inactive |  |  | Ki ([2]; cho-k1): Not Active
CCCCCSc1nc(C(F)(F)F)ccc1CNC(=O)C(C)c1ccc(NS(C)(=O)=O)c(F)c1 (centres undefined) |  | 2.5 | 95.6 | 
COc1ccc(CSc2nc(C(F)(F)F)ccc2CNC(=O)C(C)c2ccc(NS(C)(=O)=O)c(F)c2)cc1 (centres undefined) |  | 2.3 | 279 | 
CC(C(=O)NCc1ccc(C(F)(F)F)nc1SCc1cccs1)c1ccc(NS(C)(=O)=O)c(F)c1 (centres undefined) | inactive | 15 |  | 
CC(C(=O)NCc1ccc(C(F)(F)F)nc1SCc1cccc(C(F)(F)F)c1)c1ccc(NS(C)(=O)=O)c(F)c1 (centres undefined) |  | 3.9 | 71 | 
CC(C(=O)NCc1ccc(C(F)(F)F)nc1SCc1ccco1)c1ccc(NS(C)(=O)=O)c(F)c1 (centres undefined) | inactive | 14.6 |  | 
CC(C(=O)NCc1ccc(C(F)(F)F)nc1SCCCO)c1ccc(NS(C)(=O)=O)c(F)c1 (centres undefined) |  |  |  | Ki ([2]; cho-k1): Not Active

Second part, led by results:

inhibition [1] | Ki ([2]; read-out: Ki) [nM] | IC50 [1] [nM] | Structure (SMILES) | further results
inactive | 1.2 |  | CC(C(=O)NCc1ccc(C(F)(F)F)nc1SC1CCCC1)c1ccc(NS(C)(=O)=O)c(F)c1 (centres undefined) | 
 | 3.3 | 312 | CC(C(=O)NCc1ccc(C(F)(F)F)nc1SCCCN1CCCC1)c1ccc(NS(C)(=O)=O)c(F)c1 (centres undefined) | 
 | 0.5 | 180 | CC1CCC(Sc2nc(C(F)(F)F)ccc2CNC(=O)C(C)c2ccc(NS(C)(=O)=O)c(F)c2)CC1 (centres undefined) | 
 | 7 | 68 | CC(C(=O)NCc1ccc(C(F)(F)F)nc1SCCCBr)c1ccc(NS(C)(=O)=O)c(F)c1 (centres undefined) | 
inactive |  |  | CC(C(=O)NCc1ccc(C(F)(F)F)nc1S(=O)(=O)C1CCCCC1)c1ccc(NS(C)(=O)=O)c(F)c1 (centres undefined) | Ki ([2]; cho-k1): Not Active
inactive | 1 |  | CCC1CCC(Sc2nc(C(F)(F)F)ccc2CNC(=O)C(C)c2ccc(NS(C)(=O)=O)c(F)c2)CC1 (centres undefined) | 
 | 2.9 | 217 | CC1CCN(CCCSc2nc(C(F)(F)F)ccc2CNC(=O)C(C)c2ccc(NS(C)(=O)=O)c(F)c2)CC1 (centres undefined) | 
 | 2.3 | 254 | CC(C(=O)NCc1ccc(C(F)(F)F)nc1SCC1CCCCC1)c1ccc(NS(C)(=O)=O)c(F)c1 (centres undefined) | 
 | 3 | 250 | CC(C(=O)NCc1ccc(C(F)(F)F)nc1SCCCN1CCCCC1)c1ccc(NS(C)(=O)=O)c(F)c1 (centres undefined) | 
inactive |  |  | CC(C(=O)NCc1ccc(C(F)(F)F)nc1[S+]([O-])C1CCCCC1)c1ccc(NS(C)(=O)=O)c(F)c1 (centres undefined) | Ki ([2]; cho-k1): Not Active
inactive | 1.9 |  | CC(C(=O)NCc1ccc(C(F)(F)F)nc1SC1CCCCC1C)c1ccc(NS(C)(=O)=O)c(F)c1 (centres undefined) | 
inactive |  |  | CC(C(=O)NCc1ccc(C(F)(F)F)nc1SC1CCCCC1)c1ccc(NS(C)(=O)=O)c(F)c1 (centres undefined) | 
 | 2.6 | 89.6 | CC(C(=O)NCc1ccc(C(F)(F)F)nc1SC1CCC(C(C)(C)C)CC1)c1ccc(NS(C)(=O)=O)c(F)c1 (centres undefined) | 
inactive | 43.5 |  | C[C@@H](C(=O)NCc1ccc(C(F)(F)F)nc1SC1CCCCC1)c1ccc(NS(C)(=O)=O)c(F)c1 | 
